# PMC6122986 (The Journal of Cell Biology, 2018)
# What was measured:
# [1] = system: MTs in Drosophila S2 cells; test: MT association / localization in Drosophila S2 cells by live cell imaging; format: cell-based; conditions: fixation with paraformaldehyde and permeabilization with detergent
# How it was run: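 Drosophila S2 cells were grown in Schneider's medium with 10% heat-inactivated FBS at 25°C. Lines stably expressing C-terminally mCherry-tagged NOD truncations from a copper-inducible pMT vector were selected with blasticidin and/or hygromycin. Expression was induced with 500 µM or 25 µM CuSO4 for 16–18 h. Cells were imaged live on concanavalin A-coated glass and MT association scored as weak or strong. Retention was also checked after paraformaldehyde fixation and detergent permeabilization.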
# [2] = system: MTs in Drosophila S2 cells; test: Plus end-directed motility on MTs in cells; format: cell-based; conditions: TIRF microscopy, interphase S2 cells
# How it was run: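 Live TIRF imaged mCherry-tagged constructs on cortical MTs of interphase S2 cells. Cells were plated on concanavalin A-coated glass after 16–18 h CuSO4 induction at 500 µM (high) or 25 µM (low). Frames were taken every 1 s (single colour) or 2 s (dual colour, with GFP-α-tubulin). Velocities came from manually tracking motile puncta, with kymographs for direction.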
# [3] = molecular target: FITC-labeled NOD "PT" motif-1 peptide (Drosophila melanogaster); test: MST
Kd [3],Molecule,MT localization upon fixation (in words) [1],motility on MTs in cells (in words) [2]
,"NOD485: NOD truncation (1–485) that encompasses the motor domain and the noncanonical neck extension region (protein, UniProt P18105 1-485, looked up, fragment) MEGAKLSAVRIAVREAPYRQFLGRREPSVVQFPPWSDGKSLIVDQNEFHFDHAFPATISQDEMYQALILPLVDKLLEGFQCTALAYGQTGTGKSYSMGMTPPGEILPEHLGILPRALGDIFERVTARQENNKDAIQVYASFIEIYNEKPFDLLGSTPHMPMVAARCQRCTCLPLHSQADLHHILELGTRNRRVRPTNMNSNSSRSHAIVTIHVKSKTHHSRMNIVDLAGSEGVRRTGHEGVARQEGVNINLGLLSINKVVMSMAAGHTVIPYRDSVLTTVLQASLTAQSYLTFLACISPHQCDLSETLSTLRFGTSAKKLRLNPMQVARQKQSLAARTTHVFRQALCTSTAIKSNAANHNSIVVPKSKYSTTKPLSAVLHRTRSELGMTPKAKKRARELLELEETTLELSSIHIQDSSLSLLGFHSDSDKDRHLMPPPTGQEPRQASSQNSTLMGIVEETEPKESSKVQQSMVAPTVPTTVRCQL",significantly reduced upon fixation,motility was not obvious
725 nM,Drosophila GST-EB1 (natural protein) MAVNVYSTNVTSENLSRHDMLAWVNDCLQSQFSKIEELCTGAAYCQFMDMLFPNSVPVKRVKFRTNLEHEYIQNFKILQAGFKKMSVDKIIPIDKLVKGRFQDNFEFLQWFKKFFDANYDGRDYDASAVREGAPMGFGSGAVKSLPGTAASGVSSSYRRGPSATTRPAMTSAVKPISKVLPRTNNAAPASRINACANSTGTVKKNDVSNSVNNQQIEEMSNQVMDMRINLEGLEKERDFYFSKLRDIEILCQEADDAEAHPIIQKILDILYATEDGFAPPDDAPPEDEEY,,
